This is an account of results in ChEMBL document CHEMBL1125028, “Resolved pyrrolidine, piperidine, and perhydroazepine analogues of the muscarinic agent N-methyl-N-(1-methyl-4-pyrrolidino-2-butynyl)acetamide” (J Med Chem, 1990).

As usually defined, the Ki is a measure of affinity in units of concentration, obtained from inhibition or displacement. One may read the Kd as a measure of binding affinity in units of concentration. Read a high Kd as lower affinity. A word on the EC50: it is the concentration that produces a half-maximal response. The low end stands for higher potency in that assay, the high end for lower potency in that assay.

The nature of assay [1]: Inhibition of specific binding of [3H]NMS to Muscarinic acetylcholine receptor in rat cerebral cortex by using competitive binding assay. The assay is classed as tissue-based. The gist of the method:
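Male Sprague–Dawley rat (200–300 g) cortex homogenized in 50 mM Na/K phosphate pH 7.4, spun 30000g 10 min, resuspended at 10 mg wet tissue/mL. Incubated with 0.3 nM (-)-[3H]NMS and test ligand, 30 min at 30 °C; filtration assay. […] IC50 by one-site nonlinear fit, converted to Ki by Cheng–Prusoff. Three determinations in triplicate.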

In assay [2] the target is Muscarinic acetylcholine receptor. Kind of assay: (§1) Dissociation constant towards Muscarinic acetylcholine receptor in guinea pig ileum. The format is tissue-based, Cavia porcellus.
The species named for assay [3] is Cavia porcellus. Put plainly: Slope of schild plot in guinea pig ileum was determined. The assay is classed as functional. The method, boiled down: (§2)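 Guinea pig ileum in Tyrode solution (pH 7.4) with 0.3 mM hexamethonium, 37 °C; isotonic contractions recorded at 1 g tension. Cumulative concentration-response curves built with agonist concentration stepped by a factor of 2.15. Maximal response expressed relative to carbachol. Antagonism tested at no fewer than four antagonist concentrations. Means ± SE over the number of ileal preparations.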

For assay [4], the species on record is Cavia porcellus. Put plainly: Maximum contractile response in guinea pig ileum relative to that elicited by carbachol was determined. The format is functional. The method, boiled down: as §2
The target in assay [5] is Muscarinic acetylcholine receptor. Put plainly: Compound was tested for its potency against Muscarinic acetylcholine receptor in guinea pig ileum. The format is functional, tissue-based, Cavia porcellus.
Assay [6] has the same target. The assay is described as §1. The assay is classed as tissue-based, Cavia porcellus. The gist of the method:
as §2
The source holds these as a separate data set.

SMILES strings stand for the structures.

On to `CC(=O)N1CCCC[C@H]1C#CCN1CCCC1`, for which, in assay [1], the affinity, expressed as Ki, was 1480 nM. In assay [2], the Kd was determined as 6320 nM. In addition, the “Slope of Schild plot” value in the assay listed under Cavia porcellus [3] stood at 0.99.

In the assay listed under Cavia porcellus [4], `C[N+](C)(C)CCOC(N)=O.[Cl-]` [CARBACHOL] had an Emax of 1.

In assay [1], `CC(=O)N1CCCCC[C@H]1C#CCN1CCCC1` returned a Ki of 2070 nM. The compound also came in with a Kd in assay [2] of 7850 nM. For the same compound, the “Slope of Schild plot” value in the assay filed under Cavia porcellus [3] was determined as 1.17. In the assay listed under Cavia porcellus [4], this compound registered an Emax of 0.

For the compound `CC(=O)N1CCCC[C@@H]1C#CCN1CCCC1`, the Ki in assay [1] was determined as 16 nM. The compound also displayed a Kd in assay [2] of 80 nM. The “Slope of Schild plot” value in the assay filed under Cavia porcellus [3] is 0.86.

For the compound `CC(=O)N1CCCCCC1C#CC[N+](C)(C)C` (racemic), in assay [1], the Ki was 1230 nM. This compound also registered a Kd in assay [2] of 3550 nM. Further, the “Slope of Schild plot” value in the assay filed under Cavia porcellus [3] is on record as 1.03.

`CC(=O)N1CCCC1C#CCN1CCCC1` (racemic) displayed a Ki in assay [1] of 670 nM. The same compound had a Kd in assay [2] of 1400 nM. In addition, the “Slope of Schild plot” value in the assay listed under Cavia porcellus [3] came to 0.9. Also, the Emax in the assay listed under Cavia porcellus [4] is recorded as 0.

With `CC(=O)N1CCCCCC1C#CCN1CCCC1` (racemic), in assay [1], the affinity, expressed as Ki, was 82 nM. The compound further came in with a Kd in assay [2] of 110 nM. Besides, in the assay filed under Cavia porcellus [3], the “Slope of Schild plot” value amounted to 1.17. The Emax in the assay filed under Cavia porcellus [4] worked out at 0.

Consider `CC(=O)N(C)[C@@H](C)C#CCN1CCCC1`, for which the Kd in assay [2] was 3230 nM.

Regarding `CC(=O)N1CCCCC1C#CCN(C)C` (racemic), the Ki in assay [1] worked out at 2260 nM. Besides, in assay [2], the Kd is 8300 nM. The “Slope of Schild plot” value in the assay listed under Cavia porcellus [3] was determined as 0.9. Further, the Emax in the assay listed under Cavia porcellus [4] is reported as 0.

In the case of `CC(=O)N1CCC[C@H]1C#CCN1CCCC1`, affinity in assay [1] was put at a Ki of 5160 nM. The compound further came in with a Kd in assay [2] of 16010 nM. Moreover, the “Slope of Schild plot” value in the assay filed under Cavia porcellus [3] was 0.8. The compound further showed an Emax in the assay filed under Cavia porcellus [4] of 0.

In assay [1], `CC(=O)N1CCCCC1C#CCN1CCCC1` (racemic) came in with a Ki of 44 nM. In addition, the dissociation constant Kd in assay [2] turned out to be 97 nM. Further, the “Slope of Schild plot” value in the assay filed under Cavia porcellus [3] is 0.88. This compound also registered an Emax in the assay filed under Cavia porcellus [4] of 0.

As for `CC(=O)N1CCCC1C#CC[N+](C)(C)C` (racemic), affinity in assay [1] was put at a Ki of 6100 nM. Moreover, the EC50 in assay [5] worked out at 7500 nM. This compound also returned a Kd in assay [6] of 49500 nM. Further, in the assay filed under Cavia porcellus [4], the Emax came out at 0.8.

In the case of `CC(=O)N1CCCC1C#CCN(C)C` (racemic), the Ki in assay [1] was 25400 nM. Besides, in assay [2], the dissociation constant Kd is 125000 nM. The same compound had an Emax in the assay listed under Cavia porcellus [4] of 0.

In assay [1], `CC(=O)N1CCCCC[C@@H]1C#CCN1CCCC1` displayed a Ki of 42 nM. The Kd in assay [2] was determined as 161 nM. Besides, the “Slope of Schild plot” value in the assay listed under Cavia porcellus [3] was found to be 1.27. For the same compound, in the assay filed under Cavia porcellus [4], the Emax was found to be 0.

`CC(=O)N1CCCCCC1C#CCN(C)C` (racemic) yielded a Ki in assay [1] of 2900 nM. Besides, the Kd in assay [2] is 7000 nM. Also, the “Slope of Schild plot” value in the assay listed under Cavia porcellus [3] came to 1.1. The same compound came in with an Emax in the assay listed under Cavia porcellus [4] of 0.

For the compound `CC(=O)N1CCCCC1C#CC[N+](C)(C)C` (racemic), the inhibitory constant (Ki) in assay [1] stood at 750 nM. The compound also showed an EC50 in assay [5] of 2800 nM. Also, in the assay filed under Cavia porcellus [4], the Emax turned out to be 0.75.

Turning to `CC(=O)N1CCC[C@@H]1C#CCN1CCCC1`, affinity in assay [1] was put at a Ki of 410 nM. Besides, the Kd in assay [2] is 1160 nM. Besides, the “Slope of Schild plot” value in the assay listed under Cavia porcellus [3] is listed as 1.05. In addition, the Emax in the assay filed under Cavia porcellus [4] came out at 0.

As to `CC(=O)N(C)[C@H](C)C#CCN1CCCC1`, in assay [5], the EC50 was 94 nM. In addition, in assay [2], the Kd was 200 nM. This compound came in with an Emax in the assay listed under Cavia porcellus [4] of 0.83.
